According to ChEMBL document CHEMBL1133661, “Synthesis and in vitro anti-mycobacterium activity of N-alkyl-1, 2-dihydro-2-thioxo-3-pyridinecarbothioamides. Preliminary toxicity and pharmacokinetic evaluation” (J Med Chem, 2000):
Values after ≈ are worked out from the molar mass of the structure shown.

How the values were obtained:
Mycobacterium avium [1] = assay: In Vitro antimicrobial activity against the Mycobacterium avium complex (MAC) strain ATCC 15769; format: functional
Method in brief: (§1)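 MIC by radiometric broth dilution (BACTEC 460-TB) in 7H12 liquid medium containing 14C-palmitic acid. Growth read as 14CO2 release, recorded as growth index (0–999). Compounds stocked in DMSO; working solutions at 40-fold final concentration made in sterile distilled water. Ethambutol reference. MIC expressed in µg/mL.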

[2] = test system: Mycobacterium tuberculosis; assay: In Vitro antimicrobial activity against the Mycobacterium tuberculosis (MT) Wild type strain MT-1; format: functional; method in brief: as §1
[3] = test system: Mycobacterium tuberculosis; assay: In Vitro antimicrobial activity against the Mycobacterium tuberculosis (MT) Wild type strain MT-2; format: functional; method in brief: as §1
[4] = test system: Mycobacterium tuberculosis; assay: In Vitro antimicrobial activity against the Mycobacterium tuberculosis (MT) strain H-37-Rv ATCC; format: functional; method in brief: as §1
Mycobacterium avium [5] = assay: In Vitro antimicrobial activity against the Mycobacterium avium complex (MAC) Wild type strain AN1; format: functional; method in brief: as §1
Mycobacterium avium [6] = assay: In Vitro antimicrobial activity against the Mycobacterium avium complex (MAC) Wild type strain AN2; format: functional; method in brief: as §1
Mycobacterium avium [7] = assay: In Vitro antimicrobial activity against the Mycobacterium avium complex (MAC) Wild type strain AN3; format: functional; method in brief: as §1
Mycobacterium avium [8] = assay: In Vitro antimicrobial activity against the Mycobacterium avium complex (MAC) Wild type strain ISS 486; format: functional; method in brief: as §1
Mycobacterium avium [9] = assay: In Vitro antimicrobial activity against Mycobacterium avium complex (MAC) strain ATCC 15769; format: functional; method in brief: as §1
[10] = Clearance (CL) value in rats after intravenous administration.; format: ADME, organism-based; settings: rat, in vivo, read-out: CI
Method in brief: (§2)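 Male Wistar rats (250-300 g), single 20 mg/kg i.v. dose in poly(ethylene glycol) 400, given through a permanent jugular-vein cannula that also served for blood sampling. Plasma levels measured by GC-MS (electron impact 70 eV; ions 233, 181, 168, 137, 104 monitored). Parameters derived by noncompartmental analysis.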

[11] = Mean residence time (MRT) in rats after intravenous administration; format: ADME, organism-based; settings: rat, in vivo; method in brief: as §2
[12] = Area under curve (AUC) value of the compound; format: ADME; method in brief: as §2
[13] = Elimination half life value after intravenous administration in rats; format: ADME, organism-based; settings: rat, in vivo; method in brief: as §2
[14] = Volume of distribution in rats after intravenous administration; format: ADME, organism-based; settings: rat, in vivo, read-out: Vss; method in brief: as §2
[15] = Mean residence time (MRT) in rats after intravenous administration.; format: ADME, organism-based; settings: rat, in vivo; method in brief: as §2

SMILES	MIC (Mycobacterium avium [1])	MIC [2]	MIC [3]	MIC [4]	MIC (Mycobacterium avium [5])	MIC (Mycobacterium avium [6])	MIC (Mycobacterium avium [7])	MIC (Mycobacterium avium [8])	MIC (Mycobacterium avium [9])	clearance [10]	MRT [11]	AUC [12]	half-life [13]	Vd [14]	MRT [15]
CCCCCC/N=c1\ssc2ncccc12.CCCCCCn1sc2ncccc2c1=S	8 µg/mL	8 µg/mL	8 µg/mL	4 µg/mL	–	–	–	–	–	–	–	–	–	–	–
CCCCC/N=C(\S)c1cccnc1S	1 µg/mL (≈ 4.16 µM)	4 µg/mL (≈ 16.6 µM)	4 µg/mL (≈ 16.6 µM)	2 µg/mL (≈ 8.32 µM)	1 µg/mL (≈ 4.16 µM)	2 µg/mL (≈ 8.32 µM)	1 µg/mL (≈ 4.16 µM)	1 µg/mL (≈ 4.16 µM)	–	–	–	–	–	–	–
CC[C@@H](CO)NCCN[C@@H](CC)CO [ETHAMBUTOL]	–	< 2 µg/mL	< 2 µg/mL	< 2 µg/mL	1 µg/mL (≈ 4.89 µM)	0.5 µg/mL (≈ 2.45 µM)	2 µg/mL (≈ 9.79 µM)	2 µg/mL (≈ 9.79 µM)	–	–	–	–	–	–	–
CCCC/N=C(\S)c1cccnc1S	1 µg/mL (≈ 4.42 µM)	4 µg/mL (≈ 17.7 µM)	4 µg/mL (≈ 17.7 µM)	4 µg/mL (≈ 17.7 µM)	4 µg/mL (≈ 17.7 µM)	4 µg/mL (≈ 17.7 µM)	4 µg/mL (≈ 17.7 µM)	2 µg/mL (≈ 8.84 µM)	–	–	–	–	–	–	–
S=c1ssc2ncccc12	–	–	–	–	–	–	–	–	8 µg/mL (≈ 43.2 µM)	–	–	–	–	–	–
CCCCCCCCCCCCCCCCCC/N=C(\S)c1cccnc1S	64 µg/mL (≈ 151 µM)	64 µg/mL (≈ 151 µM)	64 µg/mL (≈ 151 µM)	32 µg/mL (≈ 75.7 µM)	32 µg/mL (≈ 75.7 µM)	32 µg/mL (≈ 75.7 µM)	32 µg/mL (≈ 75.7 µM)	32 µg/mL (≈ 75.7 µM)	–	–	–	–	–	–	–
CCCCCCn1sc2ncccc2c1=O	16 µg/mL (≈ 67.7 µM)	8 µg/mL (≈ 33.8 µM)	8 µg/mL (≈ 33.8 µM)	16 µg/mL (≈ 67.7 µM)	–	–	–	–	–	–	–	–	–	–	–
CCCCCCC/N=C(\S)c1cccnc1S	2 µg/mL (≈ 7.45 µM)	2 µg/mL (≈ 7.45 µM)	2 µg/mL (≈ 7.45 µM)	0.5 µg/mL (≈ 1.86 µM)	4 µg/mL (≈ 14.9 µM)	4 µg/mL (≈ 14.9 µM)	4 µg/mL (≈ 14.9 µM)	4 µg/mL (≈ 14.9 µM)	–	50 mL/min	28.9 min	8250 ng·h/mL	28 min	1.28 L	–
CC/N=C(\S)c1cccnc1S	4 µg/mL (≈ 20.2 µM)	1 µg/mL (≈ 5.04 µM)	1 µg/mL (≈ 5.04 µM)	0.5 µg/mL (≈ 2.52 µM)	4 µg/mL (≈ 20.2 µM)	8 µg/mL (≈ 40.3 µM)	8 µg/mL (≈ 40.3 µM)	4 µg/mL (≈ 20.2 µM)	–	20 mL/min	–	18500 ng·h/mL	37.2 min	0.93 L	47.6 min
CCCCCCCC/N=C(\S)c1cccnc1S	4 µg/mL (≈ 14.2 µM)	4 µg/mL (≈ 14.2 µM)	4 µg/mL (≈ 14.2 µM)	1 µg/mL (≈ 3.54 µM)	8 µg/mL (≈ 28.3 µM)	4 µg/mL (≈ 14.2 µM)	4 µg/mL (≈ 14.2 µM)	8 µg/mL (≈ 28.3 µM)	–	–	–	–	–	–	–
CCCCCCNC(=O)c1cccnc1S	8 µg/mL (≈ 33.6 µM)	8 µg/mL (≈ 33.6 µM)	16 µg/mL (≈ 67.1 µM)	8 µg/mL (≈ 33.6 µM)	–	–	–	–	–	–	–	–	–	–	–
C/N=C(\S)c1cccnc1S	4 µg/mL (≈ 21.7 µM)	1 µg/mL (≈ 5.43 µM)	1 µg/mL (≈ 5.43 µM)	2 µg/mL (≈ 10.9 µM)	8 µg/mL (≈ 43.4 µM)	4 µg/mL (≈ 21.7 µM)	4 µg/mL (≈ 21.7 µM)	4 µg/mL (≈ 21.7 µM)	–	–	–	–	–	–	–
CCCCCCCCCCCCCCCC/N=C(\S)c1cccnc1S	8 µg/mL (≈ 20.3 µM)	16 µg/mL (≈ 40.5 µM)	32 µg/mL (≈ 81.1 µM)	16 µg/mL (≈ 40.5 µM)	8 µg/mL (≈ 20.3 µM)	8 µg/mL (≈ 20.3 µM)	8 µg/mL (≈ 20.3 µM)	8 µg/mL (≈ 20.3 µM)	–	–	–	–	–	–	–
OCC/N=C(\S)c1cccnc1S	8 µg/mL (≈ 37.3 µM)	4 µg/mL (≈ 18.7 µM)	8 µg/mL (≈ 37.3 µM)	2 µg/mL (≈ 9.33 µM)	4 µg/mL (≈ 18.7 µM)	8 µg/mL (≈ 37.3 µM)	4 µg/mL (≈ 18.7 µM)	8 µg/mL (≈ 37.3 µM)	–	–	–	–	–	–	–
O=c1ssc2ncccc12	2 µg/mL (≈ 11.8 µM)	8 µg/mL (≈ 47.3 µM)	8 µg/mL (≈ 47.3 µM)	4 µg/mL (≈ 23.6 µM)	–	–	–	–	–	–	–	–	–	–	–
S/C(=N\C1CCCCC1)c1cccnc1S	4 µg/mL (≈ 15.8 µM)	4 µg/mL (≈ 15.8 µM)	1 µg/mL (≈ 3.96 µM)	0.5 µg/mL (≈ 1.98 µM)	4 µg/mL (≈ 15.8 µM)	4 µg/mL (≈ 15.8 µM)	4 µg/mL (≈ 15.8 µM)	4 µg/mL (≈ 15.8 µM)	–	–	–	–	–	–	–
CCCCCCCCCC/N=C(\S)c1cccnc1S	16 µg/mL (≈ 51.5 µM)	64 µg/mL (≈ 206 µM)	64 µg/mL (≈ 206 µM)	16 µg/mL (≈ 51.5 µM)	32 µg/mL (≈ 103 µM)	32 µg/mL (≈ 103 µM)	32 µg/mL (≈ 103 µM)	32 µg/mL (≈ 103 µM)	–	–	–	–	–	–	–
CCCCCCCCC/N=C(\S)c1cccnc1S	8 µg/mL (≈ 27 µM)	16 µg/mL (≈ 54 µM)	16 µg/mL (≈ 54 µM)	4 µg/mL (≈ 13.5 µM)	8 µg/mL (≈ 27 µM)	8 µg/mL (≈ 27 µM)	8 µg/mL (≈ 27 µM)	8 µg/mL (≈ 27 µM)	–	–	–	–	–	–	–
CCC/N=C(\S)c1cccnc1S	2 µg/mL (≈ 9.42 µM)	4 µg/mL (≈ 18.8 µM)	4 µg/mL (≈ 18.8 µM)	2 µg/mL (≈ 9.42 µM)	2 µg/mL (≈ 9.42 µM)	4 µg/mL (≈ 18.8 µM)	2 µg/mL (≈ 9.42 µM)	1 µg/mL (≈ 4.71 µM)	–	–	–	–	–	–	–
CCCCCC/N=C(\S)c1cccnc1S	1 µg/mL (≈ 3.93 µM)	1 µg/mL (≈ 3.93 µM)	2 µg/mL (≈ 7.86 µM)	1 µg/mL (≈ 3.93 µM)	1 µg/mL (≈ 3.93 µM)	1 µg/mL (≈ 3.93 µM)	1 µg/mL (≈ 3.93 µM)	0.5 µg/mL (≈ 1.97 µM)	–	–	–	–	–	–	–
